The test system of experiment [1] is Clostridium botulinum. Nature of the experiment: Inhibition of botulinum neurotoxin serotype A light chain metalloprotease at 50 uM. In short, it runs like this: (§1)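 Percent inhibition of BoNT/A light chain metalloprotease activity was measured at a single inhibitor concentration, by a method described in earlier work, in duplicate.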
Experiment [2] can be described thus: Inhibition of botulinum neurotoxin serotype A light chain metalloprotease. The arrangement: species or system Clostridium botulinum. In short, it runs like this:
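Metalloprotease activity of the BoNT/A light chain was measured by a method described in earlier work. IC50 was derived from concentration-versus-inhibition plots using seven or nine concentrations per inhibitor, averaged from duplicate determinations.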

The subject of experiment [3] is Clostridium botulinum. Nature of the experiment: Inhibition of botulinum neurotoxin serotype A light chain metalloprotease at 20 uM. In short, it runs like this: as §1

For eight compounds, inhibition and IC50 results are on record in ChEMBL document CHEMBL1147147 (J Med Chem, 2007).

As for `COC(=O)CCC(C)[C@H]1CC[C@H]2[C@@H]3[C@H](OC(C)=O)C[C@@H]4C[C@H](OCCNc5ccnc6cc(Cl)ccc56)CC[C@]4(C)[C@H]3CC(OC(C)=O)[C@]12C` (stereo partly specified), the inhibition with Clostridium botulinum [1] was 9%. As to `Nc1ccnc2cc(Cl)ccc12`, in the experiment with Clostridium botulinum [1], the inhibition came to 12%. On the same count and under the same terms, the value for `COC(=O)CCC(C)[C@H]1CC[C@H]2[C@@H]3[C@H](OC(C)=O)C[C@@H]4C[C@H](OCCNCCNc5ccnc6cc(Cl)ccc56)CC[C@]4(C)[C@H]3CC(OC(C)=O)[C@]12C` (stereo partly specified) was 62%. For the compound `COC(=O)CCC(C)[C@H]1CC[C@H]2[C@@H]3[C@H](OC(C)=O)C[C@@H]4C[C@H](NCCNc5ccnc6cc(Cl)ccc56)CC[C@]4(C)[C@H]3C[C@H](OC(C)=O)[C@]12C` (stereo partly specified), half-maximal inhibition in experiment [2] (IC50) required 7 µM. The same compound yielded an inhibition with Clostridium botulinum [1] of 90%. For the compound `COC(=O)CCC(C)[C@H]1CC[C@H]2[C@@H]3[C@H](OC(C)=O)C[C@@H]4C[C@@H](NCCNc5ccnc6cc(Cl)ccc56)CC[C@]4(C)[C@H]3C[C@H](OC(C)=O)[C@]12C` (stereo partly specified), in experiment [2], half-maximal inhibition (IC50) was put at 17 µM. The inhibition with Clostridium botulinum [1] was determined as 80%. In turn, `COC(=O)CCC(C)[C@H]1CC[C@H]2[C@@H]3[C@H](OC(C)=O)C[C@@H]4C[C@H](OC(C)=O)CC[C@]4(C)[C@H]3C[C@H](OC(C)=O)[C@]12C` (stereo partly specified) showed an inhibition with Clostridium botulinum [1] of 0%.

In the experiment with Clostridium botulinum [1], `COC(=O)CCC(C)[C@H]1CC[C@H]2[C@@H]3[C@H](OC(C)=O)C[C@@H]4C[C@H](N)CC[C@]4(C)[C@H]3C[C@H](OC(C)=O)[C@]12C` (stereo partly specified) showed an inhibition of 13%. As for `Clc1ccc2c(NCCCN(CCCNc3ccnc4cc(Cl)ccc34)CCCNc3ccnc4cc(Cl)ccc34)ccnc2c1`, in experiment [2], the half-inhibitory concentration (IC50) was 3.2 µM. Also, the inhibition in the experiment on Clostridium botulinum [3] was 67%.

What is called inhibition is the drop in the measured response relative to a control, in per cent. Read a high inhibition as a response far below the control. A word on the IC50: it is the concentration that gives 50% inhibition.
